Assay results: ChEMBL document CHEMBL3045815, “The cruciferous phytoalexins rapalexin A, brussalexin A and erucalexin: chemistry and metabolism in Leptosphaeria maculans” (Bioorg Med Chem, 2012)

Experiments:
[1] = test system: Plenodomus lingam; test: Antifungal activity against Leptosphaeria maculans assessed as mycelial radial growth inhibition on potato dextrose agar at 0.10 mM relative to control; format: functional
In short: (§1)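 Mycelial radial growth on PDA. L. maculans isolates BJ-125 or UAMH-9410 were grown on V8 agar for 14 days at 23 °C under constant light. Wells with PDA containing test compound (0.50, 0.20 or 0.10 mM) or control, each with 1% CH3CN, were inoculated centrally with inverted 4 mm plugs from 7-day-old V8 plates. Growth after 5 days under constant light gave % inhibition = 100 − (amended/control growth × 100); ± SD.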

[2] = test system: Plenodomus lingam; test: Antifungal activity against Leptosphaeria maculans assessed as mycelial radial growth inhibition on potato dextrose agar at 0.20 mM relative to control; format: functional; in short: as §1
[3] = test system: Plenodomus lingam; test: Antifungal activity against Leptosphaeria maculans assessed as mycelial radial growth inhibition on potato dextrose agar at 0.50 mM relative to control; format: functional; in short: as §1
[4] = Half life in potato dextrose agar medium; format: physicochemical
[5] = Half life in water; format: physicochemical
[6] = Half life in Leptosphaeria maculans; format: ADME, organism-based; conditions: plenodomus lingam
In short: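 Minimal medium inoculated with L. maculans BJ-125 spores was shaken at 120 rpm and 23 °C under constant light. After 2 days, compound was added in CH3CN (0.10 mM final); uninoculated medium served as control. Samples were taken immediately and at intervals up to 72–96 h, then frozen or extracted with EtOAc. Extracts were concentrated, taken up in CH3CN and analysed by HPLC.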

SMILES	inhibition at 100 µM [1]	inhibition at 200 µM [2]	inhibition at 500 µM [3]	half-life [4]	half-life [5]	half-life [6]
CON1c2ccccc2C(O)C12CN=C(SC)S2 (mixture of isomers) [DIHYDROERUCALEXIN]	7%	13%	23%	–	–	–
COc1cccc2[nH]cc(N=C=S)c12 [RAPALEXIN A]	21%	53%	100%	–	–	–
CNC(=S)SCc1c[nH]c2ccccc12	17%	35%	61%	24 h	20 h	–
CON1c2ccccc2C(=O)C12CN=C(SC)S2 (racemic) [RAC-ERUCALEXIN]	6%	17%	40%	–	–	< 6 h
OCc1c[nH]c2ccccc12 [INDOLE-3-CARBINOL]	19%	27%	52%	–	> 72 h	–
C=CCNC(=O)SCc1c[nH]c2ccccc12 [BRUSSALEXIN A]	7%	25%	43%	15 h	48 h	–
